hIAP block = human IAP inhibition; P09923; purified IAP, CDP-Star luminescence, 30 min; inhibition, % at 10 µM; 330,000 tested, 0.12% active; AID 2544;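 active = inhibition reaching a set limit with compound at 10 µM in the primary screen, cut at about 35% in these data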;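 also: plate controls were DMSO wells with enzyme for no effect and no-enzyme buffer wells for full effect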
Target sequence (P09923 whole entry, looked up): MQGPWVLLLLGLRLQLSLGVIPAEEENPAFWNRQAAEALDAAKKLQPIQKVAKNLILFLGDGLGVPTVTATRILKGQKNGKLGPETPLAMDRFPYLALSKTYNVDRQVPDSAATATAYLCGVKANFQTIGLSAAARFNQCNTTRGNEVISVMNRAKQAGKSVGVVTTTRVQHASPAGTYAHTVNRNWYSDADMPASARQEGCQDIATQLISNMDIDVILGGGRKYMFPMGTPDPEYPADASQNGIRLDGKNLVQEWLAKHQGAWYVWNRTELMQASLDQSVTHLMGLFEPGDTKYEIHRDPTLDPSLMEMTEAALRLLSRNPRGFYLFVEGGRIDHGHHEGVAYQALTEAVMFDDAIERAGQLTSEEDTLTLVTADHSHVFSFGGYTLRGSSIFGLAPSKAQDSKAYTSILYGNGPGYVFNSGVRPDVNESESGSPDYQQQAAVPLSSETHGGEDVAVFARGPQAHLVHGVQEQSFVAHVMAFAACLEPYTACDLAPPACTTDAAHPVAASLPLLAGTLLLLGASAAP
mIAP activ = mouse IAP activation; muIAP, CDP-Star luminescence, 30 min; active compounds read high; 1 = vehicle-only enzyme signal, 0 = enzyme-free wells; activation factor at 10 µM; 330,000 tested, 0.24% active; AID 2805;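 active = activation factor of at least 2 at 20 µM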
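System: Mouse IAP enzyme | Also added: CDP-Star substrate | Dosing: Compounds dispensed in DMSO | Schedule: 30 min enzyme-substrate-compound incubation at room temperature | Technique: Chemiluminescence readout | Control set: DMSO-only wells and no-enzyme negative control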
bIAP act = increases bovine intestinal alkaline phosphatase activity | purified bovine IAP, CDP-star luminescence, 30 min; active compounds read high; fold of DMSO-control signal, blank-subtracted | activation factor at 20 µM | 200,000 tested, 0.17% active | AID 1016;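 active = activation factor of 2 or more at 20 µM, a signal rise over negative controls twice the positive control's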
mIAP inh = mouse IAP inhibition | purified mouse IAP, CDP-Star luminescence, 30 min | inhibition, % at 10 µM | 330,000 tested, 0.2% active | AID 2806;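 active = inhibition of at least 40% at 10 µM in the primary screen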;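 also: plate controls were DMSO with enzyme for no effect and no enzyme wells for full effect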
bIAP inh = intestinal alkaline phosphatase (bovine) inhibition; purified bovine IAP, CDP-star luminescence, 30 min; inhibition, % at 20 µM; 190,000 tested, under 10 active;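 active = over 50% inhibition of intestinal alkaline phosphatase at 20 µM in the single-dose screen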
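test system = bovine IAP enzyme | medium = DEA buffer 100 mM, pH 9.8, with MgCl2 1.0 mM, ZnCl2 0.02 mM | detection = luminescence | dosing = single compound dose of 20 µM, 2% DMSO final | incubation = 30 min reaction at room temperature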
hIAP act = human IAP activation; activation factor at 10 µM; P09923; 330,000 tested, 0.16% active; AID 2524; purified human IAP, CDP-Star luminescence, 30 min; active compounds read high; 1 = vehicle-only enzyme, 0 = enzyme-free background;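 active = activation factor of the enzyme at least 2-fold when tested at 20 µM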
hIAP act conf = human IAP activation confirmation. activation (%Activity, negative = activation), % at 8.3 µM. purified IAP, CDP-Star luminescence, 30 min; active compounds read low. shares compounds with hIAP act. 880 tested, 10% active;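 active = at least twofold enzyme activation in any of six single-dose repeats, which the averaged readout prints as negative percent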
* hit, by the source's call; x = not tested or not shown. Most compounds without a hit are left out; they make up all but 0.79% or so of the library.

SMILES | hIAP block | mIAP activ | bIAP act | mIAP inh | bIAP inh | hIAP act | hIAP act conf
Cc1cc(NC(=O)CSc2ncnc3sccc23)no1 | 6 | 0.98 | 1 | 2 | -4 | 0.94 | x
COc1ccc(-n2ccn(CC(=O)Nc3ccc(OC)cc3OC)c(=O)c2=O)cc1 | 44* | 1 | x | -1 | x | 0.56 | -1
O=[N+]([O-])c1ccc(N2N=C(c3ccccc3)CC2c2ccccc2O)cc1 (configuration not stated) | 38* | 0.81 | x | 19 | x | 0.62 | -50
COc1ccc(N=Cc2sc3ccccc3c2Cl)cc1 | 38* | 0.99 | 1 | 1 | 4 | 0.62 | -34
CC(NC(=S)NC1CCCCC1)c1ccc(C(C)(C)C)cc1 (configuration not stated) | -133 | 5.3* | x | -431 | x | 2.3* | -20
CN(C)c1ccc(/C=C2/C=C(c3ccc4c(c3)CCCC4)OC2=O)cc1 | 43* | 0.67 | x | 33 | x | 0.57 | 4
COc1ccc(CCNC(=O)C(=O)NCC2CCCN2S(=O)(=O)c2ccccc2)cc1OC (configuration not stated) | 10 | 0.95 | x | 5 | x | 0.9 | x
CCc1ccccc1N1CC(C(=O)Nc2cc(S(=O)(=O)N3CCCC3)ccc2Cl)CC1=O (configuration not stated) | 1 | 1 | x | 0 | x | 0.99 | x
CCOc1ccc(CN2CCC(n3nccc3NC(=O)CCCc3ccccc3)CC2)cc1 | -217 | 2.2* | x | -120 | x | 3.2* | 1
CCN(CC(=O)Nc1c(F)cccc1F)C(=O)c1cccc(S(=O)(=O)N2CCCCCC2)c1 | 0 | 0.96 | x | 4 | x | 1 | x
COc1ccc(NC(=O)N(C)C[C@H]2Oc3ccc(NC(=O)NC(C)C)cc3C(=O)N([C@H](C)CO)C[C@@H]2C)cc1 | -19 | 1.1 | x | -13 | x | 1.2 | x
Cc1nc(S/C(=C/c2ccc(-c3ccc(Cl)cc3)o2)C(=O)O)n[nH]1 | -120 | 0.92 | 0.9 | 8 | 13 | 2.2* | -89*
Cc1cc2cc3c(cc2nc1SCC(=O)Nc1nc(C)c(C)s1)OCO3 | -116 | 0.96 | 1 | 4 | 4 | 2.2* | 44
COC(=O)N=Nc1c(O)[nH]c2ccc(Br)cc12 | 44* | 0.91 | x | 9 | x | 0.56 | -37
COc1ccc(-n2nc(C(=O)NCC(=O)NCc3cccc(F)c3)c3ccccc3c2=O)cc1Cl | 1 | 0.92 | x | 8 | x | 0.99 | x
N#Cc1c(-c2ccccc2)nc(N2CCOCC2)[nH]c1=O | 38* | 1 | 0.9 | -4 | 8 | 0.62 | 28
COc1ccc(C(=O)NCC(=O)OCc2c(Cl)cccc2Cl)cc1OC | -8 | 0.94 | x | 6 | x | 1.1 | x
COc1ccc(CNS(=O)(=O)c2cccc(S(=O)(=O)N3CCOCC3)c2)cc1 | 36* | 1 | 0.9 | 0 | 10 | 0.65 | -40
O=C(NNC(=S)NCc1ccco1)c1ccccc1Br | -126 | 0.84 | x | 16 | x | 2.3* | 41
CCOC(=O)N1CCC(N2C(=O)c3ccccc3C2Nc2ccc(S(=O)(=O)N(CC)CC)cc2)CC1 (configuration not stated) | 6 | 1.1 | 1.1 | -10 | -13 | 0.94 | x
CCCCNC(=S)NNC(=O)c1ccco1 | 44* | 0.87 | 0.9 | 13 | 8 | 0.56 | 9
COc1cc(C=C2C(=O)c3ccccc3C2=O)ccc1O | 32 | 0.73 | x | 27 | x | 0.68 | x
CCCOC(=O)c1ccc(Oc2cn[nH]c2-c2ccc(OCC(=O)NN)cc2O)cc1 | -97 | 1.1 | x | -5 | x | 2 | x
Cc1ccc(S(=O)(=O)N2CCN(C(=O)CCn3cncn3)CC2)cc1 | 36* | 1.1 | x | -5 | x | 0.64 | -53
CCc1cc(-c2n[nH]c(C)c2-c2nc3ccccc3s2)c(O)cc1OCC(=O)NN | -130 | 1.1 | 2* | -15 | -103 | 2.3* | -9
SMILES | hIAP block | mIAP activ | bIAP act | mIAP inh | bIAP inh | hIAP act | hIAP act conf
O=C1CC(c2ccccc2)Oc2cc(O)cc(O)c21 (configuration not stated) | -3 | 0.98 | x | 2 | x | 1 | x
COc1ccc(N(CC(O)CN2CCOCC2)S(=O)(=O)c2ccccc2)cc1 (configuration not stated) | -27 | 1 | x | -2 | x | 1.3 | x
Cc1nnc(SCC(=O)NCCc2ccccc2)s1 | 7 | 1.1 | 1 | -7 | -1 | 0.93 | x
Cc1ccc(C(=O)CCC(=O)Nc2ccccc2C)c(C)c1 | 15 | 1.1 | x | -6 | x | 0.85 | x
C=CC[C@@H](CC(=O)NCCO)C(=O)NC[C@H](OC(=O)[C@@H](CC=C)Cc1ccc(F)cc1)c1ccccc1 | -7 | 1.1 | x | -6 | x | 1.1 | x
O=C(NC(=S)NNC(=O)c1ccccc1O)c1ccc(F)cc1 | -108 | 0.69 | x | 31 | x | 2.1* | 62
O=C(COc1ccc2c3c(c(=O)oc2c1)CCCC3)N1CCN(c2ccccc2)CC1 | 37* | 0.96 | x | 4 | x | 0.63 | -27
Cc1cc(OCC(=O)NNC(=O)c2cnccn2)cc(C)c1Cl | -106 | 0.93 | x | 7 | x | 2.1* | -55
O=C(CC(c1ccccc1)c1ccccc1)Nc1ncn[nH]1 | -146 | 1.4 | 3.3* | -40 | -231 | 2.5* | -7
Cc1cccc(NC(=S)NNC(=S)NCc2ccccc2)c1 | -21 | 0.94 | 0.9 | 6 | 7 | 1.2 | x
COc1cc(/C=C2/C(=O)N(c3cccc(Br)c3)N=C2C)cc(OC)c1O | 36* | 0.77 | x | 24 | x | 0.64 | -2
COc1cc(/C=N\NS(=O)(=O)c2ccccc2)cc(OC)c1OC | 37* | 1.1 | x | -6 | x | 0.63 | 31
Cc1cc(C)c(C)c(S(=O)(=O)Nc2cccc(S(=O)(=O)Nc3ccccc3C(=O)O)c2)c1C | 21 | 0.93 | x | 7 | x | 0.79 | x
Cc1ccccc1/C=N/n1c(-c2cc(-c3ccccc3)n[nH]2)n[nH]c1=S | -104 | 1 | x | -1 | x | 2* | -3
CCn1cc(CN2CCCC(C(=O)Nc3cccc(-c4cc5ccccc5[nH]4)c3)C2)cn1 (configuration not stated) | -8 | 1 | x | -3 | x | 1.1 | x
COc1ccc(N=C2NC(=O)/C(=C/c3ccco3)S2)cc1 | 10 | 0.75 | x | 25 | x | 0.9 | x
Cc1ccc(N(CC(O)CN2C(=O)NC(C)(C)C2=O)S(=O)(=O)c2ccc([N+](=O)[O-])cc2)cc1 (configuration not stated) | 39* | 0.92 | x | 8 | x | 0.61 | 18
C=CCSC1=N/C(=C\c2sccc2C)C(=O)S1 | 11 | 0.81 | 0.9 | 19 | 14 | 0.89 | x
CCOc1cccc(-c2nc(C(N)=O)c3[nH]c(=O)n(-c4cccc(Cl)c4)c3n2)c1O | -296 | 0.8 | 1.1 | 20 | -13 | 4* | -75*
Cn1c(=O)c2c(nc(N/N=C/c3cccs3)n2C)n(C)c1=O | -15 | 1 | x | -4 | x | 1.1 | x
O=C(CCCN1C(=O)/C(=C/c2cccs2)SC1=S)Nc1ccc(O)c(C(=O)O)c1 | x | x | 1 | x | 4 | x | x
COCc1cc(C)nc(SCC(=O)Nc2ccc3c(c2)n(C)c(=O)n3C)c1C#N | -38 | 0.97 | x | 3 | x | 1.4 | x
COC(=O)c1cc(C#N)c(Oc2ccccc2OC)nc1C | 36* | 0.95 | 1 | 5 | 4 | 0.64 | 20
CCN(CC(=O)Nc1ccccc1C(F)(F)F)C(=O)c1ccccc1Cc1ccccc1 | -24 | 1.1 | x | -10 | x | 1.2 | x

High-throughput results (PubChem)
